PREPL inh – human PREPL enzyme inhibition | inhibition, % at 5.96 µM | 0.68% of 320,000 active | AID 2751 | Q4J6C6 | recombinant PREPL, fluorescence polarization activity-based probe; in the data active = inhibition above about 43%;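 also: 0% = enzyme with DMSO and 100% = wells lacking enzyme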
Target sequence (Q4J6C6 whole entry, looked up): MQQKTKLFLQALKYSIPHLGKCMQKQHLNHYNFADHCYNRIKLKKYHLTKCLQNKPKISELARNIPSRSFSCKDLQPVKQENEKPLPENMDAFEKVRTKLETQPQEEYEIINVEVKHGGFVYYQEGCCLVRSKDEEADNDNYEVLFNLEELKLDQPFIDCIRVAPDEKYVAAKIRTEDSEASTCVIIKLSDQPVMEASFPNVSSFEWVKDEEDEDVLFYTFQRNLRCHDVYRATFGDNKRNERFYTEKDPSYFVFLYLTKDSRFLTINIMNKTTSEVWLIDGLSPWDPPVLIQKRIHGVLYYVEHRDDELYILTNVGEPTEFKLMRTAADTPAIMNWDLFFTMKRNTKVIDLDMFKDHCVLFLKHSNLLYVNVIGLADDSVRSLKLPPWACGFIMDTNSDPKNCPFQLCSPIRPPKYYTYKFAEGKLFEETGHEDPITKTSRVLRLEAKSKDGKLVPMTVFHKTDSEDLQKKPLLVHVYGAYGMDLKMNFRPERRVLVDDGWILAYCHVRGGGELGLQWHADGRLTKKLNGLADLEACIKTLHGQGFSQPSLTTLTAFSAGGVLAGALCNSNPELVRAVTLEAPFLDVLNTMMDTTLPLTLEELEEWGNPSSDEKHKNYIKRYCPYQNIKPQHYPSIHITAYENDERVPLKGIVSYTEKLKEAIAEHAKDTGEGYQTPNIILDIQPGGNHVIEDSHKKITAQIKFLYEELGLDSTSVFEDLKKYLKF
T cruzi repl – T. cruzi replication inhibition. AID 1885. inhibition, % (no concentration beside the values). T. cruzi beta-gal in NIH3T3, luminescence, 90 h. 1.4% of 300,000 active;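 active = mean inhibition across valid replicates above about 55%, limit read from the data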;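 also: signal also drops with host cell toxicity which is not excluded here; 0% = plate median of DMSO wells and 100% = zero luminescence signal; higher percent means less beta-gal luminescence so fewer parasites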
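System: mouse NIH/3T3 fibroblasts infected with β-gal-expressing T. cruzi Tulahuen C4 / Input: NIH/3T3 cells, 5,000 per well / Buffer or medium: Low-serum DMEM with 2% FBS / Probe or stimulus: 5000 reporter trypomastigotes per well / Schedule: ≥90 h infection period, 3 h prior cell attachment / Measured by: GalScreen luminescence, 60 min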
GRIN3A LBD mod – modulators (binders) of human NR3A ligand-binding domain | AID 1259313 | NR3A LBD differential scanning fluorimetry, Tm shift; 0% = protein alone, 100% = glycine-bound protein | Tm shift relative to glycine control, % at 25 µM | 2.5% of 340,000 active;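 active = melting temperature shift of at least 10% of the positive control shift, at one fixed dose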
CHOP inhibitor – CHOP inhibition in unfolded protein response | CHO-K1 CHOP-promoter luciferase, tunicamycin-induced, 15-18 h | inhibition, % at 10 µM | 3.8% of 220,000 active;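 active = compounds that reduced the stress-induced luciferase reporter signal by more than about 70% of percent inhibition, limit read from the data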;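 also: 0% = tunicamycin plus vehicle and 100% = wells without tunicamycin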
CSC inhib – blocks cancer stem cells; cancer stem cell-like cells viability, luminescence; inhibition, % at 7.5 µM; 1.1% of 300,000 active; AID 2717; in the data active = inhibition above about 75%; tested in HMLE shEcad cells
Beta cell apopt – blocks beta cell apoptosis; INS-1E cytokine-induced death, ATP luminescence, 48 h; percent of positive-control rescue, neutral wells zero; 0.8% of 300,000 active; protection from apoptosis, % (test concentration not listed);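 active = Every replicate reaches about 75%, or at least half do and their mean reaches it too, limit read from the data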;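 also: 0% = cytokine-treated negative control wells and 100% = positive control rescue; higher means more ATP so stronger rescue from cytokine killing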
* = called active by the depositor. Hits are enriched below; roughly 6.7% of the tested compounds scored in any of these assays.

How did Cc1ccc(S(=O)(=O)Nc2cc(Cl)c(O)c3ncccc23)cc1 do in these assays?
PREPL inh: 6; T cruzi repl: -10; GRIN3A LBD mod: -4; CSC inhib: 29; Beta cell apopt: 110*

What do the screens show for `CCN(c1cccc(C)c1)S(=O)(=O)c1ccc(-n2cccn2)cc1`?
PREPL inh: -6; T cruzi repl: 10; GRIN3A LBD mod: 2; CSC inhib: -9; Beta cell apopt: -4

What do the screens show for `Cc1nn(-c2ccccc2)c2sc(C(=O)N3CCCCC3)cc12`?
PREPL inh: 0; T cruzi repl: 12; GRIN3A LBD mod: -2; CHOP inhibitor: 82*; CSC inhib: -7; Beta cell apopt: -1

How did O=c1c(N=Nc2ccc(O)cc2)c(-c2ccccc2)[nH]n1-c1ccc([N+](=O)[O-])cc1 do in these assays?
PREPL inh: 9; T cruzi repl: -4; GRIN3A LBD mod: -3; CHOP inhibitor: 56; CSC inhib: 21; Beta cell apopt: -9

What do the screens show for `COc1cccc(NC(=O)NC2CC(=O)N(c3ccc4c(c3)OCCO4)C2)c1` (centres undefined)?
PREPL inh: -6; T cruzi repl: 16; GRIN3A LBD mod: -1; CSC inhib: -14; Beta cell apopt: -5

What do the screens show for `CN(C)CC/C=C1\c2ccccc2Sc2ccc(Cl)cc21`?
PREPL inh: -36; T cruzi repl: 31; GRIN3A LBD mod: 0; CHOP inhibitor: 26; CSC inhib: 8; Beta cell apopt: -4

What do the screens show for `Clc1cccc(CSc2nnc(-c3c[nH]c4ccccc34)o2)c1`?
PREPL inh: 5; T cruzi repl: 11; GRIN3A LBD mod: 16*; CHOP inhibitor: 53; CSC inhib: 71; Beta cell apopt: -6

What do the screens show for `Cc1ccc(-n2c(Cc3cccs3)nnc2SCC(=O)Nc2ccc(S(N)(=O)=O)cc2)cc1`?
PREPL inh: 3; T cruzi repl: -2; GRIN3A LBD mod: -1; CHOP inhibitor: 22; CSC inhib: -2; Beta cell apopt: -10

What do the screens show for `Cc1cc(CSc2ccccc2)ccc1NC(=O)c1ccc(Br)cc1`?
PREPL inh: 9; T cruzi repl: 20; GRIN3A LBD mod: -5; CHOP inhibitor: 96*; CSC inhib: 3; Beta cell apopt: 19

Results for COc1ccccc1NC(=O)CCN1C(=O)C2C3CCC(C3)C2C1=O (centres undefined) ?
PREPL inh: -5; T cruzi repl: -4; GRIN3A LBD mod: 1; CSC inhib: 2; Beta cell apopt: -1

What do the screens show for `Cc1cc(C(=O)N/N=C/c2c(C)[nH]n(-c3ccccc3)c2=O)n[nH]1`?
PREPL inh: 6; T cruzi repl: -13; GRIN3A LBD mod: -2; Beta cell apopt: -2

What do the screens show for `CCN(CC)c1ccc(/C=N/N2C(=O)c3ccccc3C2=O)c(O)c1`?
PREPL inh: -4; T cruzi repl: 3; GRIN3A LBD mod: 24*; CHOP inhibitor: -42; CSC inhib: -25; Beta cell apopt: -2

What do the screens show for `Cc1ccc(OCCC(=O)OCC(=O)Nc2ccc(Cl)cn2)cc1`?
PREPL inh: -2; T cruzi repl: -7; GRIN3A LBD mod: 0; CHOP inhibitor: 74*; CSC inhib: -1; Beta cell apopt: -4

What do the screens show for `CN(CCOc1ccccc1)C(=O)c1cc([N+](=O)[O-])ccc1N1CCOCC1`?
PREPL inh: 8; T cruzi repl: 11; GRIN3A LBD mod: -2; CSC inhib: -3; Beta cell apopt: 2

Results for COc1cc(S(=O)(=O)Nc2ccc(C)cc2)ccc1N=Cc1c(C)[nH]n(-c2ccccc2)c1=O ?
PREPL inh: 6; T cruzi repl: -7; GRIN3A LBD mod: 26*; CHOP inhibitor: 58; CSC inhib: 14; Beta cell apopt: 4

What do the screens show for `COc1ccccc1OCCNC(=O)Cc1ccc(Cl)c(Cl)c1`?
PREPL inh: -5; T cruzi repl: -9; GRIN3A LBD mod: 0; CHOP inhibitor: 4; CSC inhib: 8; Beta cell apopt: -5

How did O=C(COc1ccc2ccccc2c1)Nc1cccc(C(=O)Nc2ccccc2C(=O)O)c1 do in these assays?
PREPL inh: -15; T cruzi repl: -15; GRIN3A LBD mod: 12*; CHOP inhibitor: 9; CSC inhib: 58; Beta cell apopt: -3

Results for O=C(N/N=C/c1ccc(F)cc1)c1cc(-c2ccco2)nc2ccccc12 ?
PREPL inh: 7; T cruzi repl: -13; GRIN3A LBD mod: -4; CHOP inhibitor: 31; CSC inhib: 27

Screening data from PubChem BioAssay.
